According to ChEMBL document CHEMBL1833812, “Synthesis, biological evaluation, and automated docking of constrained analogues of the opioid peptide H-Dmt-D-Ala-Phe-Gly-NH₂ using the 4- or 5-methyl substituted 4-amino-1,2,4,5-tetrahydro-2-benzazepin-3-one scaffold” (J Med Chem, 2011):

Tests used:
Mu-type opioid receptor [1] = target: Mu-type opioid receptor (Homo sapiens, UniProt P35372); experiment: Agonist activity at Mu-type opioid receptor; format: functional
[2] = target: Delta-type opioid receptor (Homo sapiens, UniProt P41143); experiment: Agonist activity at delta-type opioid receptor; format: functional
Chain of Delta-type opioid receptor (Homo sapiens, UniProt P41143) (P41143 whole entry): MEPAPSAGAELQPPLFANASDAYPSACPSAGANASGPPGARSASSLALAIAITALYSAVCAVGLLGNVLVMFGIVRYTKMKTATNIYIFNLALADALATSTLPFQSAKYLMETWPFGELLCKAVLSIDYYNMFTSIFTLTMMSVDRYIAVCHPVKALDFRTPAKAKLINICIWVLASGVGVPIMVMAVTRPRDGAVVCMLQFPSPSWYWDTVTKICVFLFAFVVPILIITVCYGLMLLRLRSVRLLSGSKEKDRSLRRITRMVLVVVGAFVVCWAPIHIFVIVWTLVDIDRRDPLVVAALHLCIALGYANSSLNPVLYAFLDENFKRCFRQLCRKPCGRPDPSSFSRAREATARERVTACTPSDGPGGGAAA

Mu-type opioid receptor [3] = target: T1, Mu-type opioid receptor (Rattus norvegicus, UniProt P33535); experiment: Agonist activity at rat brain mu-opioid receptor assessed as [35S]GTPgammaS binding by liquid scintillation counting; format: functional
T1 sequence (P33535 whole entry): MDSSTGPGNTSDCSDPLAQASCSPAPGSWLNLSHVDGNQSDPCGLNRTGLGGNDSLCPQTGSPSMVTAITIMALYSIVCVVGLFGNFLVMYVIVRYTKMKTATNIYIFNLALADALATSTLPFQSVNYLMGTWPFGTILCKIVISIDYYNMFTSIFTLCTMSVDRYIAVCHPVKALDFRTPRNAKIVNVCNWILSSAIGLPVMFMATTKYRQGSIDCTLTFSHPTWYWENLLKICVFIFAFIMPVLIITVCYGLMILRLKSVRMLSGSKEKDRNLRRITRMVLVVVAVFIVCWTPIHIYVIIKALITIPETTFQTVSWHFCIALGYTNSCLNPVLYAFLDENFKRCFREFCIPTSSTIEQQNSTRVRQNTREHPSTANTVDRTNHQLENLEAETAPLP
Method in brief: (§1)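 Rat brain membranes (15 μg protein/tube) with 0.05 nM [35S]GTPγS and opioids 10^-10–10^-5 M, plus 30 μM GDP, 100 mM NaCl, 3 mM MgCl2, 1 mM EGTA in 50 mM Tris-HCl pH 7.4, 60 min at 30 °C. Started by protein, stopped with ice-cold buffer and GF/B filtration, scintillation counted. Nonspecific binding with 10 μM unlabeled GTPγS; stimulation as % of specific binding over basal (no opioid).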

Rattus norvegicus = species: Rattus norvegicus; experiment: Selectivity ratio of Ki of rat brain delta-type opioid receptor to Ki of rat brain Mu-type opioid receptor
Mu-type opioid receptor [4] = target: T1, Mu-type opioid receptor; experiment: Displacement of [3H]DAMGO from rat brain Mu-type opioid receptor by liquid scintillation counting
Method in brief: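 Wistar male rat (250–300 g) brain membrane homogenate, 0.2–0.4 mg protein/tube, with 0.5 nM [3H]DAMGO and competitor 10^-11–10^-5 M in 50 mM Tris-HCl pH 7.4, 1 h at 25 °C. Stopped by GF/C filtration, ice-cold Tris washes, scintillation counted. Nonspecific binding with 10 μM naloxone; duplicate runs, one/two-site competition fit for Ki.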

[5] = target: Delta-type opioid receptor (Rattus norvegicus, UniProt P33533); experiment: Displacement of [3H]Ile-deltorphin-2 from rat brain delta-type opioid receptor by liquid scintillation counting
Chain of Delta-type opioid receptor (Rattus norvegicus, UniProt P33533) (P33533 whole entry): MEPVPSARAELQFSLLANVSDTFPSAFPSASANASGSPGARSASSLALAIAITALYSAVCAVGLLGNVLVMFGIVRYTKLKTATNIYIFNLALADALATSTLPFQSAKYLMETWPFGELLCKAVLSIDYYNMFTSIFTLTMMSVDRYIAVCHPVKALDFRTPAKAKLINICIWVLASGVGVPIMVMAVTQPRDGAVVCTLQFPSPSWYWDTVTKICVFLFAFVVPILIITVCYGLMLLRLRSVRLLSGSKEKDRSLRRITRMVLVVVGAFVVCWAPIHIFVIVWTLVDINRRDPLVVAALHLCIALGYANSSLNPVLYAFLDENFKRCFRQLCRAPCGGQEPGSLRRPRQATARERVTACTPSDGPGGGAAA
Method in brief: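 Wistar male rat (250–300 g) brain membranes, 0.2–0.4 mg protein/tube, 2 nM [3H]Ile5,6-deltorphin-2 plus 0.25 mg BSA/tube, competitor 10^-11–10^-5 M, 50 mM Tris-HCl pH 7.4, 45 min at 35 °C. GF/B filtration, ice-cold Tris washes, scintillation counting. Nonspecific binding with 10 μM naloxone; duplicates, one/two-site competition fit for Ki.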

[6] = target: Mu-type opioid receptor (Rattus norvegicus) (UniProt P33535); experiment: Agonist activity at rat brain Mu-type opioid receptor assessed as [35S]GTPgammaS binding by liquid scintillation counting relative to control; format: functional; method in brief: as §1
Chain of Mu-type opioid receptor (Rattus norvegicus) (P33535 whole entry): as the sequence (P33535 whole entry) above

Mu-type opioid receptor [7] = target: Mu-type opioid receptor (Cavia porcellus, UniProt P97266); experiment: Agonist activity at guinea pig ileum Mu-type opioid receptor; format: functional, tissue-based
Chain of Mu-type opioid receptor (Cavia porcellus, UniProt P97266) (P97266 whole entry): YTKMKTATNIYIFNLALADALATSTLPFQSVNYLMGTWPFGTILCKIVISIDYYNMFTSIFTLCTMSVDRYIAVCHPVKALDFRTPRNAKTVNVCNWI

Chain of Mu-type opioid receptor (Homo sapiens, UniProt P35372) (P35372 whole entry): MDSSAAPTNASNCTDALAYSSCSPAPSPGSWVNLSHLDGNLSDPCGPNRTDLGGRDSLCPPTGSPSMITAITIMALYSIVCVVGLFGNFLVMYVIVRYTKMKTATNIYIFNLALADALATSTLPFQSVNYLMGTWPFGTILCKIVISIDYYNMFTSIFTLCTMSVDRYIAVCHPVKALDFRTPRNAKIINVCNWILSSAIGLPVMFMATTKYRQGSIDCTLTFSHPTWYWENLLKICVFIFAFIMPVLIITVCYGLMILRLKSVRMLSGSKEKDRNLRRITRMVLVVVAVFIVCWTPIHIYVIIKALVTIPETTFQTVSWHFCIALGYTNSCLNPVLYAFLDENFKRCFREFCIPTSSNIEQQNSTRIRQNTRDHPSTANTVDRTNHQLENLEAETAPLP

| SMILES | IC50 (Mu-type opioid receptor [1]) [nM] | IC50 [2] [nM] | EC50 (Mu-type opioid receptor [3]) [nM] | Ratio Ki (Rattus norvegicus) | Ki (Mu-type opioid receptor [4]) [nM] | Ki [5] [nM] | Emax [6] [%] | IC50 (Mu-type opioid receptor [7]) [nM] |
| --- | --- | --- | --- | --- | --- | --- | --- | --- |
| C[C@@H](NC(=O)[C@@H](N)Cc1ccc(O)cc1)C(=O)NC1Cc2ccccc2CN(CC(=O)N[C@@H](Cc2ccc(O)cc2)C(=O)N2CCC[C@H]2C(=O)N[C@@H](CO)C(N)=O)C1=O (some centres undefined) | 11 | 17.4 |  |  |  |  |  |  |
| Cc1cc(O)cc(C)c1C[C@H](N)C(=O)N[C@H](C)C(=O)N[C@@H]1Cc2ccccc2CN(CC(N)=O)C1=O |  |  | 64.2 | 1020 | 0.33 | 337 | 178 |  |
| Cc1cc(O)cc(C)c1C[C@H](N)C(=O)N[C@H](C)C(=O)N[C@H]1C(=O)N(CC(N)=O)Cc2ccccc2[C@H]1C |  |  | 184 | 1220 | 0.4 | 490 | 167 |  |
| Cc1cc(O)cc(C)c1C[C@H](N)C(=O)N[C@H](C)C(=O)N[C@@H]1C(=O)N(CC(N)=O)Cc2ccccc2[C@@H]1C |  |  | 36 | 68 | 0.025 | 1.7 | 191 |  |
| Cc1cc(O)cc(C)c1C[C@H](N)C(=O)N[C@H](C)C(=O)N[C@@]1(C)Cc2ccccc2CN(CC(N)=O)C1=O |  |  | 941 | 187 | 4.6 | 859 | 159 |  |
| Cc1cc(O)cc(C)c1C[C@H](N)C(=O)N[C@H](C)C(=O)N[C@]1(C)Cc2ccccc2CN(CC(N)=O)C1=O |  |  | 288 | 210 | 0.3 | 63 | 154 |  |
| C[C@H](C(=O)NC1Cc2ccccc2CN(CC(N)=O)C1=O)N1Cc2cc(O)ccc2CC(N)C1=O (some centres undefined) | 20.8 |  |  |  |  |  |  | 3.64 |
| Cc1cc(O)cc(C)c1C[C@H](N)C(=O)N[C@H](C)C(=O)N[C@@H]1C(=O)N(CC(N)=O)Cc2ccccc2[C@H]1C |  |  | 685 | 51 | 14 | 720 | 130 |  |
| Cc1cc(O)cc(C)c1C[C@H](N)C(=O)N[C@H](C)C(=O)N[C@H]1Cc2ccccc2CN(CC(N)=O)C1=O |  |  | 18 | 51 | 0.047 | 2.4 | 161 |  |
| Cc1cc(O)cc(C)c1C[C@H](N)C(=O)N[C@H](C)C(=O)N[C@H]1C(=O)N(CC(N)=O)Cc2ccccc2[C@@H]1C |  |  | 9.3 | 960 | 0.025 | 24 | 149 |  |
